The values below come from article PMC6824728 (International journal of pharmaceutics, 2019).

For data set [1] the following is noted: 20°C; ref Kim and Hsieh, 2001; Wu and Hopkins, 1999; cited from earlier work.
The subject of data set [2] is M-Wnt cells. The experiment in a line: In vitro cytotoxicity, MTT assay. It is filed as cell-based, murine. The note with it: 24 h of incubation. In a few lines:
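M-Wnt cells were grown in RPMI 1640 plus 1% Glutamax and seeded at 1,000 cells/well. After overnight attachment at 37°C, 5% CO2, they were treated for 24 h with graded concentrations of free compound (DMSO stock diluted in medium) or SLN formulation (dispersed in medium). Drug-free SLN, DMSO and medium controls were included. Survival was read by MTT.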
A general note: Formazan colour is commonly taken as a measure of viable cells.

Data set [3] relates to B16-F10 cells. Description: In vitro cytotoxicity, MTT assay. In kind it is cell-based, murine. The note with it: 48 h of incubation. The procedure, abridged:
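B16-F10 cells were grown in DMEM and seeded at 4,000 cells/well. After overnight attachment at 37°C, 5% CO2, they were exposed for 48 h to graded concentrations of free compound (DMSO stock diluted in medium) or SLN formulation (dispersed in medium). Drug-free SLNs, DMSO and medium served as controls. Survival was read by MTT.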

The test system of data set [4] is B16-F10 tumor. Description: Antitumor activity in mice with pre-established B16-F10 tumors. In kind it is in vivo. The conditions noted are these: B16-F10 s.c. tumors, i.v. 50 mg/kg DHA-dFdC on days 7, 10, 13, 16.
Data set [5] deals with B16-F10 tumors. The experiment in a line: Histology. It is filed as in vivo, C57BL/6 mice. The conditions noted are these: tumors collected day 17; i.v. 50 mg/kg DHA-dFdC x 4. The procedure, abridged: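 Female C57BL/6 mice (18–20 g, 6–8 weeks) received 5 × 10^5 B16-F10 cells s.c. in the right flank on day 0. They were randomized on day 7 and dosed i.v. every 3 days ×4 at 50 mg/kg. Free compound was given in Tween 80/ethanol/5% mannitol vehicle; SLNs were dispersed in 5% mannitol. Tumors were harvested day 17, formalin-fixed, embedded and H&E stained.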

For data set [6] the following is noted: ref Naguib et al., 2016; cited from earlier work.
For data set [7] the following is noted: Tween 80-ethanol-water solution, room temperature; ref Naguib et al., 2016; cited from earlier work.

Take Tween 20: the Critical micelle concentration in data set [1] is reported as ~ 1 % (w/v).
`CC/C=C\C/C=C\C/C=C\C/C=C\C/C=C\C/C=C\CCC(=O)Nc1ccn([C@@H]2O[C@H](CO)[C@@H](O)C2(F)F)c(=O)n1` [DHA-dFdC, 4-(N)-docosahexaenoyl 2′, 2′-difluorodeoxycytidine]: the IC50 (usually the concentration needed to halve the response being measured) in data set [2] was found to be 2.15 µM; in data set [3] it was 1.81 µM. The molecule also returned a Tumor growth delay in data set [4] of 4 days. Also, in data set [5], the “Tumor histology (H&E)” value is “vascular collapse and necrotic areas”. Besides, the “Intrinsic solubility in water” value in data set [6] is reported as ~ 25 μg/mL. Further, the “Half-life of DHA-dFdC in solution” value in data set [7] is listed as ~ 14 h.
